Results: ChEMBL document CHEMBL1143707, “7-Arylpiperazinylalkyl and 7-tetrahydroisoquinolinylalkyl derivatives of 8-alkoxy-purine-2,6-dione and some of their purine-2,6,8-trione analogs as 5-HT(1A), 5-HT(2A), and 5-HT(7) serotonin receptor ligands” (Bioorg Med Chem, 2007)

What was measured:
[1] = target: T1, 5-hydroxytryptamine receptor 1A (Rattus norvegicus, UniProt P19327); experiment: Displacement of [3H]8-OH-DPAT from rat brain 5HT1A receptor
T1 sequence (P19327 whole entry): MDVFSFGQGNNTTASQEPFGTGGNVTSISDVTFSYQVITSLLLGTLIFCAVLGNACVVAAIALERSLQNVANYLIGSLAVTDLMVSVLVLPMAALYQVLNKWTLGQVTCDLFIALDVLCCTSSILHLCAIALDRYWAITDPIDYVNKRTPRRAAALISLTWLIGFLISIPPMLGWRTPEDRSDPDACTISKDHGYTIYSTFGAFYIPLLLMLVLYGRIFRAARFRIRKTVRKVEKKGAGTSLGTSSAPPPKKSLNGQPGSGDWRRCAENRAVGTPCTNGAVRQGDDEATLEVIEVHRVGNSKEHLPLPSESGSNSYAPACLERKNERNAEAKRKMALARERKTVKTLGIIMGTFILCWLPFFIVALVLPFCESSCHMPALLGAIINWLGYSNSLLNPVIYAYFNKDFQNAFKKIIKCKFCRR
Summary of the method: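 Rat hippocampal membranes; 1 nM [3H]-8-OH-DPAT; nonspecific binding with 10 μM 5-HT; 8–10 competitor concentrations in triplicate, ≥3 experiments; GF/B filtration, ice-cold buffer washes, scintillation counting; Ki by nonlinear regression with Cheng–Prusoff.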

[2] = target: 5-hydroxytryptamine receptor 7 (Rattus norvegicus, UniProt P32305); experiment: Displacement of [3H]5CT from 5HT7 receptor in Wistar rat hyphalamic membrane; type: cell membranes
Chain of 5-hydroxytryptamine receptor 7 (P32305 whole entry): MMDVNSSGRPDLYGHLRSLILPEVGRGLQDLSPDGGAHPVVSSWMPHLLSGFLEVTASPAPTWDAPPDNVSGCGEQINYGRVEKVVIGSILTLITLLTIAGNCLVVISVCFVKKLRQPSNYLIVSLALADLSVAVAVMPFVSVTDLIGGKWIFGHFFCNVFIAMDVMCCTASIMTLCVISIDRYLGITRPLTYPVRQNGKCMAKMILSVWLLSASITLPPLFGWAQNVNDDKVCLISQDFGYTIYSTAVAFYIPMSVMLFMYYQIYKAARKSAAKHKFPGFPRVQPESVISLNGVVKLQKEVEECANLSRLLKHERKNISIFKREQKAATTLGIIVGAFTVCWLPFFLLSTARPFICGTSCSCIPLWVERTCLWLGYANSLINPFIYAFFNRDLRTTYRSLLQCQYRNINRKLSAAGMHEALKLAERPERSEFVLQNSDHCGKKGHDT

[3] = target: 5-hydroxytryptamine receptor 2A (Rattus norvegicus, UniProt P14842); experiment: Displacement of [3H]ketanserin from rat brain 5HT2A receptor
Chain of 5-hydroxytryptamine receptor 2A (P14842 whole entry): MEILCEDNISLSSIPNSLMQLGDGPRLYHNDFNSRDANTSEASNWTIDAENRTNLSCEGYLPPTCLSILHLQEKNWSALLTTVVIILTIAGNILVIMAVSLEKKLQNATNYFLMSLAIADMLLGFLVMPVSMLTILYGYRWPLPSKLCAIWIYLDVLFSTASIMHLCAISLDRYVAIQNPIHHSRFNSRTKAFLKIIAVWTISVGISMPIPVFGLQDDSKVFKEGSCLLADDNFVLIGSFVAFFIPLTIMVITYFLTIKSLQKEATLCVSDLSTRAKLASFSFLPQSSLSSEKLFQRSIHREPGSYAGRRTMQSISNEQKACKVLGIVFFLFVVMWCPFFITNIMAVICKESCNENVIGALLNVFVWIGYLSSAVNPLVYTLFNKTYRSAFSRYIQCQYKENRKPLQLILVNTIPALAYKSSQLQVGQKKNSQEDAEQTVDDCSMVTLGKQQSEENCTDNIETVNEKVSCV
Summary of the method: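 Rat brain membranes; 0.6 nM [3H]-ketanserin; nonspecific binding with 1 μM methysergide; 8–10 competitor concentrations in triplicate, ≥3 experiments; GF/B filtration, scintillation counting; Ki via Cheng–Prusoff.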

Row | SMILES | Ki [1] [nM] | Ki [2] [nM] | Ki [3] [nM]
1 | CCOc1nc2c(c(=O)n(C)c(=O)n2C)n1CCCCN1CCN(c2ccccc2)CC1 | 67 | 197 | 131
2 | CCCOc1nc2c(c(=O)n(C)c(=O)n2C)n1CCCCN1CCN(c2ccccc2OC)CC1 | 19 | 160 | 150
3 | CCCOc1nc2c(c(=O)n(C)c(=O)n2C)n1CCCN1CCN(c2cccc(Cl)c2)CC1 | 288 | 267 | 25
4 | CCCOc1nc2c(c(=O)n(C)c(=O)n2C)n1CCCN1CCN(c2ccccc2OC)CC1 | 314 | 328 | 540
5 | CCOc1nc2c(c(=O)n(C)c(=O)n2C)n1CCCN1CCN(c2cccc(Cl)c2)CC1 | 190 | 130 | 23
6 | CCCOc1nc2c(c(=O)n(C)c(=O)n2C)n1CCCCN1CCN(c2ccccc2)CC1 | 130 | 680 | 57
7 | CCOc1nc2c(c(=O)n(C)c(=O)n2C)n1CCCN1CCN(c2ccccc2OC)CC1 | 83 | 410 | 980
8 | CCOc1nc2c(c(=O)n(C)c(=O)n2C)n1CCCCN1CCN(c2cccc(Cl)c2)CC1 | 12 | 51 | 15

Second part, the compound after the results:

Row | Ki [1] [nM] | Ki [2] [nM] | Ki [3] [nM] | SMILES
9 | 1300 | 477 | 176 | CCOc1nc2c(c(=O)n(C)c(=O)n2C)n1CCCN1CCN(c2ccccc2)CC1
10 | 1110 | 1880 | 58 | Cn1c(=O)c2c([nH]c(=O)n2CCCN2CCN(c3cccc(Cl)c3)CC2)n(C)c1=O
11 | 1010 | 4400 | 2610 | CCCOc1nc2c(c(=O)n(C)c(=O)n2C)n1CCCN1CCc2ccccc2C1
12 | 430 | 83 | 1930 | CCOc1nc2c(c(=O)n(C)c(=O)n2C)n1CCCCN1CCc2ccccc2C1
13 | 260 | 3670 | 60 | Cn1c(=O)c2c([nH]c(=O)n2CCCCN2CCN(c3cccc(Cl)c3)CC2)n(C)c1=O
14 | 1500 | 1820 | 560 | Cn1c(=O)c2c([nH]c(=O)n2CCCCN2CCN(c3ccccc3)CC2)n(C)c1=O
15 | 4210 | 13900 | 230 | Cn1c(=O)c2c([nH]c(=O)n2CCCN2CCN(c3ccccc3)CC2)n(C)c1=O
16 | 6320 | 16500 | 7960 | Cn1c(=O)c2c([nH]c(=O)n2CCCN2CCc3ccccc3C2)n(C)c1=O
17 | 800 | 980 | 51 | CCCOc1nc2c(c(=O)n(C)c(=O)n2C)n1CCCN1CCN(c2ccccc2)CC1
18 | 332 | 57 | 920 | CCCOc1nc2c(c(=O)n(C)c(=O)n2C)n1CCCCN1CCc2ccccc2C1
19 | 1070 | 5750 | 590 | CCOc1nc2c(c(=O)n(C)c(=O)n2C)n1CCCN1CCc2ccccc2C1
